According to ChEMBL document CHEMBL1781959, “Synthesis and in vitro antitumor activity of substituted quinazoline and quinoxaline derivatives: search for anticancer agent” (Eur J Med Chem, 2011):

Tests used:
Format in all cases: functional
CCRF-CEM = assay: Anticancer activity against human CCRF-CEM cells assessed as cell growth promotion at 10^-5 M after 48 hrs by SRB assay relative to control
SNB-19 = assay: Anticancer activity against human SNB19 cells assessed as cell growth promotion at 10^-5 M after 48 hrs by SRB assay relative to control
MCF7 = assay: Anticancer activity against human MCF7 cells assessed as cell growth promotion at 10^-5 M after 48 hrs by SRB assay relative to control
UACC-257 = assay: Anticancer activity against human UACC257 cells assessed as cell growth promotion at 10^-5 M after 48 hrs by SRB assay relative to control
UO-31 = assay: Anticancer activity against human UO31 cells assessed as cell growth promotion at 10^-5 M after 48 hrs by SRB assay relative to control
SK-MEL-5 = assay: Anticancer activity against human SK-MEL-5 cells assessed as cell growth promotion at 10^-5 M after 48 hrs by SRB assay relative to control
NCI-H322M = assay: Anticancer activity against human NCI-H322M cells assessed as cell growth promotion at 10^-5 M after 48 hrs by SRB assay relative to control
MDA-MB-468 = assay: Anticancer activity against human MDA-MB-468 cells assessed as cell growth promotion at 10^-5 M after 48 hrs by SRB assay relative to control
NCI-H23 = assay: Anticancer activity against human NCI-H23 cells assessed as cell growth promotion at 10^-5 M after 48 hrs by SRB assay relative to control
HCT-15 = assay: Anticancer activity against human HCT15 cells assessed as cell growth promotion at 10^-5 M after 48 hrs by SRB assay relative to control
KM12 = assay: Anticancer activity against human KM12 cells assessed as cell growth promotion at 10^-5 M after 48 hrs by SRB assay relative to control
HCT-116 = assay: Anticancer activity against human HCT116 cells assessed as cell growth promotion at 10^-5 M after 48 hrs by SRB assay relative to control
OVCAR-3 = assay: Anticancer activity against human OVCAR3 cells assessed as cell growth promotion at 10^-5 M after 48 hrs by SRB assay relative to control
MDA-MB-435 = assay: Anticancer activity against human MDA-MB-435 cells assessed as cell growth promotion at 10^-5 M after 48 hrs by SRB assay relative to control
COLO 205 = assay: Anticancer activity against human COLO205 cells assessed as cell growth promotion at 10^-5 M after 48 hrs by SRB assay relative to control
HT-29 = assay: Anticancer activity against human HT-29 cells assessed as cell growth promotion at 10^-5 M after 48 hrs by SRB assay relative to control
UACC-62 = assay: Anticancer activity against human UACC62 cells assessed as cell growth promotion at 10^-5 M after 48 hrs by SRB assay relative to control
M14 = assay: Anticancer activity against human M14 cells assessed as cell growth promotion at 10^-5 M after 48 hrs by SRB assay relative to control
K562 = assay: Anticancer activity against human K562 cells assessed as cell growth promotion at 10^-5 M after 48 hrs by SRB assay relative to control
SK-MEL-28 = assay: Anticancer activity against human SK-MEL-28 cells assessed as cell growth promotion at 10^-5 M after 48 hrs by SRB assay relative to control
HOP-62 = assay: Anticancer activity against human HOP62 cells assessed as cell growth promotion at 10^-5 M after 48 hrs by SRB assay relative to control
LOX IMVI = assay: Anticancer activity against human LOXIMVI cells assessed as cell growth promotion at 10^-5 M after 48 hrs by SRB assay relative to control
NCI/ADR-RES = assay: Anticancer activity against human NCI/ADR-RES cells assessed as cell growth promotion at 10^-5 M after 48 hrs by SRB assay relative to control
PC-3 = assay: Anticancer activity against human PC3 cells assessed as cell growth promotion at 10^-5 M after 48 hrs by SRB assay relative to control
NCI-H460 = assay: Anticancer activity against human NCI-H460 cells assessed as cell growth promotion at 10^-5 M after 48 hrs by SRB assay relative to control
MOLT-4 = assay: Anticancer activity against human MOLT4 cells assessed as cell growth promotion at 10^-5 M after 48 hrs by SRB assay relative to control
A498 = assay: Anticancer activity against human A498 cells assessed as cell growth promotion at 10^-5 M after 48 hrs by SRB assay relative to control
ACHN = assay: Anticancer activity against human ACHN cells assessed as cell growth promotion at 10^-5 M after 48 hrs by SRB assay relative to control
HL-60(TB) = assay: Anticancer activity against human HL-60(TB) cells assessed as cell growth promotion at 10^-5 M after 48 hrs by SRB assay relative to control
Procedure, shortened: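 NCI-60 single-dose screen: compound at 10^-5 M, 48 h at 37 °C, 5% CO2; cells grown in RPMI 1640 with 5% FBS and 2 mM L-glutamine, pre-incubated 24 h before dosing. Adherent cells fixed with cold TCA; endpoint is sulforhodamine B protein staining. Percent growth of treated cells is reported relative to untreated control.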

NCI-H226 = assay: Anticancer activity against human NCI-H226 cells assessed as cell growth promotion at 10^-5 M after 48 hrs by SRB assay relative to control
TK-10 = assay: Anticancer activity against human TK10 cells assessed as cell growth promotion at 10^-5 M after 48 hrs by SRB assay relative to control
[1] = Anticancer activity against human Hs 578T cells assessed as cell growth promotion at 10^-5 M after 48 hrs by SRB assay relative to control
OVCAR-8 = assay: Anticancer activity against human OVCAR8 cells assessed as cell growth promotion at 10^-5 M after 48 hrs by SRB assay relative to control
A549 = assay: Anticancer activity against human A549 cells assessed as cell growth promotion at 10^-5 M after 48 hrs by SRB assay relative to control
SF-539 = assay: Anticancer activity against human SF539 cells assessed as cell growth promotion at 10^-5 M after 48 hrs by SRB assay relative to control
OVCAR-5 = assay: Anticancer activity against human OVCAR5 cells assessed as cell growth promotion at 10^-5 M after 48 hrs by SRB assay relative to control

SMILES	Activity (CCRF-CEM) [%]	Activity (SNB-19) [%]	Activity (MCF7) [%]	Activity (UACC-257) [%]	Activity (UO-31) [%]	Activity (SK-MEL-5) [%]	Activity (MDA-MB-468) [%]	Activity (NCI-H23) [%]	Activity (HCT-15) [%]	Activity (KM12) [%]	Activity (HCT-116) [%]	Activity (OVCAR-3) [%]	Activity (MDA-MB-435) [%]	Activity (COLO 205) [%]	Activity (HT-29) [%]	Activity (UACC-62) [%]	Activity (M14) [%]	Activity (K562) [%]	Activity (SK-MEL-28) [%]	Activity (HOP-62) [%]	other results
N#Cc1ccc(/C=C/c2nc3ccccc3nc2SCc2nc3ccccc3[nH]2)cc1	93.78	100	101	113	86.51	101	104	105	114	104	88.47	110	109	105	89.43	100	99.32	99.2	88.08	99.49	Activity (NCI-H322M): 120%; Activity (LOX IMVI): 100%; Activity (NCI/ADR-RES): 103%; Activity (PC-3): 103%; Activity (NCI-H460): 104%; Activity (MOLT-4): 88.59%; Activity (A498): 105%; Activity (ACHN): 100%; Activity (HL-60(TB)): 94.7%; Activity (NCI-H226): 95.59%; Activity (TK-10): 86.49%; Activity [1]: 107%; Activity (OVCAR-8): 103%; Activity (A549): 93.12%; Activity (SF-539): 125%; Activity (OVCAR-5): 104%
Oc1ccc(/C=C/c2nc3ccccc3nc2SCc2nc3ccccc3[nH]2)cc1	77.99	97.81	89.91	117	85.96	95.26	114	102	96.67	98.91	89.77	102	96.11	119	86.49	96.99	100	107	102	101	Activity (LOX IMVI): 95.29%; Activity (NCI/ADR-RES): 100%; Activity (PC-3): 96.98%; Activity (NCI-H460): 95.51%; Activity (MOLT-4): 75.47%; Activity (A498): 88.72%; Activity (ACHN): 93.62%; Activity (HL-60(TB)): 84.38%; Activity (NCI-H226): 99.33%; Activity (TK-10): 107%; Activity [1]: 110%; Activity (OVCAR-8): 100%; Activity (A549): 85.66%; Activity (SF-539): 111%; Activity (OVCAR-5): 102%
CN(C)c1ccc(/C=C/c2nc3ccccc3nc2SCc2nc3ccccc3[nH]2)cc1	81.79	96.81	77.51	102	84.96	97.96	109	102	93.83	104	87.81	107	102	110	101	84.34	92.21	105	124	100	Activity (NCI-H322M): 97.59%; Activity (LOX IMVI): 103%; Activity (NCI/ADR-RES): 106%; Activity (PC-3): 119%; Activity (NCI-H460): 104%; Activity (MOLT-4): 84.64%; Activity (A498): 88.48%; Activity (ACHN): 103%; Activity (HL-60(TB)): 87.19%; Activity (NCI-H226): 105%; Activity (TK-10): 113%; Activity [1]: 119%; Activity (OVCAR-8): 108%; Activity (A549): 97.05%; Activity (SF-539): 85.81%; Activity (OVCAR-5): 102%
Oc1ccccc1/C=C/c1nc2ccccc2nc1SCc1nc2ccccc2[nH]1	41.14	76.6	51.8	81.1	49.71	68.43	59.53	76.93	74.29	77.92	65.39	81.53	81.04	96.37	83.56	58.04	70.2	77.33	95.95	73.71	Activity (NCI-H322M): 80.01%; Activity (LOX IMVI): 78.17%; Activity (NCI/ADR-RES): 82.43%; Activity (PC-3): 63.9%; Activity (NCI-H460): 80.34%; Activity (MOLT-4): 57.51%; Activity (A498): 92.56%; Activity (ACHN): 69.99%; Activity (HL-60(TB)): 26.78%; Activity (NCI-H226): 79.35%; Activity (TK-10): 43.48%; Activity [1]: 48.8%; Activity (OVCAR-8): 75.12%; Activity (A549): 77.16%; Activity (SF-539): 97.28%; Activity (OVCAR-5): 86.09%
